Here are results for 9 compounds from publication PMC2846203 (Journal of natural products, 2010).

The target in assay [1] is α4β2 nAChR (Rattus norvegicus, UniProt P09483+P12390). Nature of the assay: [3H]epibatidine binding assay. Particulars: ratio of Ki values.
In assay [2] the test system is mice. Conditions: mouse, cited from earlier work.
Assay [3] concerns mice. Conditions: mouse, cited from earlier work. This is another data set of the same source.
Assay [4] relates to mice. Conditions: mouse, cited from earlier work. This is another data set of the same source.
In assay [5] the test system is mice. Conditions: mouse, cited from earlier work. The source holds these as a separate data set.
Assay [6] relates to mice. Nature of the assay: antagonism of nicotine-induced antinociception, hot-plate test. The assay is classed as in vivo, mouse. Conditions: for times more potent as an antagonist than varenicline in the hot-plate test: ratio of AD50 values. On the technique in general: In hot-plate and tail-flick tests a longer latency is read as antinociception.
For assay [7], the system named is mice. Description: tail-flick test. Type of assay: in vivo, mouse. Summed up:
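D'Amour–Smith tail-flick in mice. Racemic hydrochloride test compound given s.c., with testing 5 min later. %MPE = [(test−control)/(10−control)]×100. 8–12 mice per dose, minimum four doses; ED50 with confidence limits from the dose-response curve.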

In assay [8] the test system is mice. Description: hot-plate test. The assay is classed as in vivo, mouse. Summed up: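 Mice in a 10 cm glass cylinder on a 55.0 °C hot plate. Two control latencies, at least 10 min apart, per mouse; normal latency 8–12 sec. Endpoint: jumping or paw licking. Eight mice per dose got racemic hydrochloride test compound s.c. and were tested 5 min later. %MPE = [(test−control)/(40−control)]×100; ED50 from dose-response curve.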

In assay [9] the test system is mice. Description: hypothermia. The assay is classed as in vivo, mouse. Conditions: ratio of ED50 values. Summed up:
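Mouse rectal temperature read by thermistor probe (inserted 24 mm) and digital thermometer, just before and 30 min after s.c. saline or racemic hydrochloride test compound. Change in temperature calculated for each mouse.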

The test system of assay [10] is mice. Description: spontaneous activity. The assay is classed as in vivo, mouse. Particulars: ratio of ED50 values.
Assay [11] has as its system mice. Nature of the assay: antagonism of nicotine-induced antinociception, tail-flick test. The assay is classed as in vivo. Particulars: Mus musculus, sc, read-out: AD50 (µg/kg) tail-flick.
Assay [12] deals with mice. Particulars: mouse; antagonism of nicotine-induced antinociception; cited from earlier work.
Assay [13] deals with mice. Conditions: mouse; antagonism of nicotine-induced antinociception; cited from earlier work. This is another data set of the same source.

Structures are written as SMILES. Where two headings read alike, the source gives them in different places. Marks after values point to notes of the source that are not given here.

Sequence of α4β2 nAChR (P12390 25-500): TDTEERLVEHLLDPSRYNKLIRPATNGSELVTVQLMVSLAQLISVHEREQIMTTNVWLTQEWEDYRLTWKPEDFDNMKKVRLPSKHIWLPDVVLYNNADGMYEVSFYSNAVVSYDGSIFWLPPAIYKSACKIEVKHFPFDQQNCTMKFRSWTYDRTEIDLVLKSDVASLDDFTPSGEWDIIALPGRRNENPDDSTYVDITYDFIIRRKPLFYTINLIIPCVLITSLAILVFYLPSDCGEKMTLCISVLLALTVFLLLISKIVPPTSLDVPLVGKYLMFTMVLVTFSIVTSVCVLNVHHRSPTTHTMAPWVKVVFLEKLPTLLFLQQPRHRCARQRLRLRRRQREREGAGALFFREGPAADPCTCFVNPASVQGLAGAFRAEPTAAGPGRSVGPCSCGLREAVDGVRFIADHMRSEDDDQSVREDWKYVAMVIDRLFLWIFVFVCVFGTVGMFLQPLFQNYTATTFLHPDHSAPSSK
Sequence of α4β2 nAChR (P09483 31-630): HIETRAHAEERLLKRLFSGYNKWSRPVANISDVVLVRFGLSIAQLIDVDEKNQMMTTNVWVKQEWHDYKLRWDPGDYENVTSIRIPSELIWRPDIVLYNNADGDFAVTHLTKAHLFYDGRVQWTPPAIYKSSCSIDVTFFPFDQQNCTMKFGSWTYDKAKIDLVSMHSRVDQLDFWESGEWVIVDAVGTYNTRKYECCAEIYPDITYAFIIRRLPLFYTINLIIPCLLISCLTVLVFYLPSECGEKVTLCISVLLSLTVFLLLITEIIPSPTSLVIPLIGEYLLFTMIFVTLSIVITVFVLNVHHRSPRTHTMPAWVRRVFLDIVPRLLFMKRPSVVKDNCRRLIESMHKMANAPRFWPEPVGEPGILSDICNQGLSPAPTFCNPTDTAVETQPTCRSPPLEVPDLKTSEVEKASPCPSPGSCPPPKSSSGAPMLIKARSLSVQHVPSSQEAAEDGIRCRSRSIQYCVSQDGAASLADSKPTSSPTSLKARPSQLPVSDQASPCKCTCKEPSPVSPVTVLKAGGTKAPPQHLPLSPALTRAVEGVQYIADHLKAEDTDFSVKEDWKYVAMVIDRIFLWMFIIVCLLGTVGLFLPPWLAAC

For `Clc1ncc([C@H]2C[C@@H]3CC[C@H]2N3)cc1-c1ccccc1` [5a], in assay [1], the “times higher affinity at the α4β2 nAChR than nicotine” value amounted to 71 times and the “times higher affinity at the α4β2 nAChR than varenicline” value is on record as 6 times. The ED50 mg/kg tail-flick in assay [2] ((confidence limits)) was 0.7 ^g (0.5–1.0) mg/kg. Moreover, in assay [3] ((confidence limits)), the ED50 mg/kg hot-plate is recorded as 1.0 ^g (0.5–2.0) mg/kg. For the same compound, the ED50 mg/kg hypothermia in [4] ((confidence limits)) was 0.4 ^g (0.1–0.9) mg/kg. The “ED50 mg/kg spontaneous activity” value in [5] ((confidence limits)) was 0.35 ^g (0.2–0.85) mg/kg.

As to `Fc1cccc(-c2cc([C@H]3C[C@@H]4CC[C@H]3N4)cnc2Cl)c1` [5c, 3′-(3-Fluorophenyl)epibatidine], the “times more potent as an antagonist than varenicline in the hot-plate test” value (“times more potent” for short) in assay [6] is listed as 5.5 times.

For the compound `Clc1cccc(-c2cc([C@H]3C[C@@H]4CC[C@H]3N4)cnc2Cl)c1` [5e, 3′-(3-Chlorophenyl)epibatidine], the “selectivity for α4β2 nAChR relative to α7 nAChR” value in assay [1] is given as “greater than 2000 fold”. The “times more potent” value in assay [6] came to 5.9 times.

In the case of `Nc1cccc(-c2cc([C@H]3C[C@@H]4CC[C@H]3N4)cnc2Cl)c1` [5j, 3′-(3-Aminophenyl)epibatidine], in assay [7] (ratio of ED50 values), the “times weaker than epibatidine (1), tail-flick” value is 57 times. Moreover, the “times weaker than epibatidine (1), hot-plate” value in assay [8] (ratio of ED50 values) is recorded as 75 times. The “times weaker than epibatidine (1), hypothermia” value in [9] was 76 times. The “times weaker than epibatidine (1), spontaneous activity” value in assay [10] was 30 times. Further, the “AD50 (µg/kg) hot-plate” value in [6] (mouse, antagonism of nicotine-induced antinociception, (confidence limits)) is listed as 26 (5–90) µg/kg. Further, in assay [6], the “times more potent” value was 18 times.

In the case of `COc1ccc(-c2cc([C@H]3C[C@@H]4CC[C@H]3N4)cnc2Cl)cc1` [5k, 3′-(4-Methoxylphenyl)epibatidine], the ED50 in assay [11] is 10 µg/kg.

With `CN(C)c1cccc(-c2cc([C@H]3C[C@@H]4CC[C@H]3N4)cnc2Cl)c1` [5m, 3′-(3-Dimethylaminophenyl)epibatidine], the “agonist activity in the tail-flick test” value in assay [7] (mouse) was “did not have agonist activity”. Moreover, the “agonist activity in the hot-plate test” value in [8] (mouse) is given as “did not have agonist activity”.

On to `Clc1ccc([C@@H]2C[C@H]3CC[C@@H]2N3)cn1` [(+)-epibatidine, epibatidine], for which the ED50 mg/kg tail-flick in assay [2] is given as 0.0061 ^e mg/kg.

As to `Clc1ccc([C@@H]2C[C@H]3CC[C@@H]2N3)cn1` [(−)-epibatidine, epibatidine], the ED50 mg/kg tail-flick in assay [2] is recorded as 0.0066 ^e mg/kg.

Take `c1cnc2cc3c(cc2n1)[C@@H]1CNC[C@H]3C1` [varenicline, reference compound]: the “agonist activity in the tail-flick test” value in assay [2] is “inactive”. Besides, in assay [3], the “agonist activity in the hot-plate test” value is “inactive”. In addition, the ED50 mg/kg hypothermia in assay [4] is reported as 2.8 mg/kg. Moreover, in assay [5], the “ED50 mg/kg spontaneous activity” value is listed as 2.1 mg/kg. Moreover, in assay [12], the “AD50 (µg/kg) tail-flick” value was 0.2 µg/kg. Also, the “AD50 (µg/kg) hot-plate” value in [13] is 470 µg/kg.
